# Sampled rows, rich in hits. Any-hit rate of the full collection: about 2.5%.
# SENP8 block-1: SENP8 (human) protease inhibition; Q96LD8; recombinant SENP8, Nedd8 substrate fluorescence; inhibition, % at 20 µM; hit rate 0.64% among 360,000; AID 602440; in the data active = inhibition mostly above about 40%, no sharp cut-off; inactive = mostly below about 27%
# SENP6 inh: inhibitors of human SENP6 protease; Recombinant SENP6 catalytic domain, aminoluciferin luminescence; inhibition, % at 10 µM; hit rate 1.8% among 330,000; AID 2599;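 active = inhibition above about 50% at the single tested dose, limit read from the data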;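 also: plate controls were DMSO wells with enzyme for no effect and DMSO wells lacking enzyme for full effect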
# SENP1 inh: SENP1 (human) catalytic domain inhibition. Q9P0U3. recombinant SENP1 catalytic domain, CyPet-SUMO1-YPet FRET cleavage. inhibition, % at 10 µM. hit rate 0.21% among 360,000. AID 624204;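 active = inhibition at least 30% at 10 µM, raw YFP signal under a set limit, fluorescence ratio 0.5 to 1.5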;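 also: 0% = enzyme with DMSO and 100% = no enzyme wells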
# Target sequence (Q9P0U3 419-644 limits assumed): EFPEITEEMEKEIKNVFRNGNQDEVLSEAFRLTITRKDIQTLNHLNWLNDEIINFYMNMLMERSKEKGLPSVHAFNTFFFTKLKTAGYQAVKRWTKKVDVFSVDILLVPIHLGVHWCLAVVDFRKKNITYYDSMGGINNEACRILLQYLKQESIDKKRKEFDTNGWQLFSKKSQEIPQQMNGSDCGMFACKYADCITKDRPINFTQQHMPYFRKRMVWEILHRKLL
#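 Compound: 10 µM single point, 0.5% DMSO; Test system: hSENP1 catalytic domain, recombinant; Timing: 50 min reaction at room temperature; Technique: FRET, CFP and YFP emission; Control set: no-enzyme wells low, DMSO-plus-enzyme wells high control.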
# SENP7 block: inhibitors of human SENP7 protease; AID 434973; hit rate 1.5% among 330,000; inhibition, % at 5 µM; recombinant SENP7, Z-RLRGG-aminoluciferin luminescence, 40 min; Q9BQF6;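 active = inhibition above about 50% at the single test dose, limit read from the data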;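 also: plate controls were DMSO with enzyme for no effect and no enzyme buffer wells for full effect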
# SENP8 block-2: inhibitors of human SENP8 protease. Q96LD8. purified SENP8, Z-RLRGG-aminoluciferin cleavage, luminescence. inhibition, % at 10 µM. hit rate 1.2% among 330,000; in the data active = inhibition above about 50%
# SENP8 confirm: confirmation of human SENP8 protease inhibitors | shares compounds with SENP7 block | Recombinant SENP8, Z-RLRGG-aminoluciferin luminescence, 60 min | inhibition, % at 12.5 µM | hit rate 40% among 6,200 | AID 488912;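 active = mean inhibition across replicates above about 50%, limit read from the data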
# SENP6 conf: human SENP6 inhibition, confirmed; hit rate 58% among 6,200; shares compounds with SENP7 block; AID 488915; recombinant SENP6, Z-RLRGG-aminoluciferin luminescence; inhibition, % at 12.5 µM
# SENP7 confirm: human SENP7 inhibition, confirmed; shares compounds with SENP7 block; recombinant SENP7, Z-RLRGG-aminoluciferin luminescence, 40 min; inhibition, % at 12.5 µM; hit rate 69% among 6,200; AID 488917
# Casp3 select: inhibits human caspase-3 in SENP selectivity test | inhibition, % at 12.5 µM | purified caspase-3, Z-DEVD-aminoluciferin luminescence, 60 min | hit rate 60% among 6,200 | shares compounds with SENP7 block;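 active = mean inhibition above about 50%, limit read from the data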;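 also: plate controls were enzyme with DMSO for no effect and wells without caspase-3 for full effect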
# Target sequence (P42574 28-227 limits assumed): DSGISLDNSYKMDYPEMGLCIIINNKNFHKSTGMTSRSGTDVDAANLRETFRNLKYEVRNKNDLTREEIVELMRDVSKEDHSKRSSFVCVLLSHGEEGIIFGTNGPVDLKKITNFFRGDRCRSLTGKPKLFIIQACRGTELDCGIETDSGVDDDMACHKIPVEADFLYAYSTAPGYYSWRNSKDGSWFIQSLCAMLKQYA
# SENP luc ctr: interferes with luciferase luminescence in SENP counter-screen; inhibition, % at 12.5 µM; shares compounds with SENP7 block; hit rate 39% among 6,200; AID 488919; Pre-incubated SENP8/Z-RLRGG-aminoluciferin, luciferase luminescence interference;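 active = mean inhibition above about 50% when retested at one dose, limit read from the data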;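 also: plate controls were DMSO wells with completed reaction for no effect and substrate without enzyme for full effect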
# * = called active by the depositor; / = no result given.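 The calls were made as follows, unless noted: active = mean inhibition above about 50% in the one-dose retest (limit read from the data); inactive = the rest.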
SMILES,SENP8 block-1,SENP6 inh,SENP1 inh,SENP7 block,SENP8 block-2,SENP8 confirm,SENP6 conf,SENP7 confirm,Casp3 select,SENP luc ctr
CC(C)CNC(=S)NNC(=O)c1csc2c1CCCC2,8,12,1,50*,11,1,2,-4,-2,-2
O=C(Nc1ccccc1C(=O)O)c1ccc2ccccc2n1,-20,54*,-2,26,35,65*,60*,83*,81*,49
Cc1ccc(C(=O)/C=C/Nc2ccccn2)cc1,-220,95*,-11,97*,93*,94*,98*,102*,96*,62*
COc1ccc(CCNC(=O)c2ccc(F)c(S(=O)(=O)N3CCCCC3)c2)cc1,18,/,2,/,/,/,/,/,/,/
CCOc1ccccc1CN1CCNC(=O)C1CC(=O)NC1CCCCCCC1 (stereo not drawn),-41,-10,-7,8,-5,/,/,/,/,/
Cc1ccc2cc(CN(c3cccc(C)c3C)S(=O)(=O)c3ccccc3)c(=O)[nH]c2c1,-90,-9,1,9,-7,/,/,/,/,/
Cc1ccc(-c2cnn(-c3ccccc3)c2N)cc1,12,91*,4,95*,89*,93*,94*,101*,95*,62*
COc1ccc(S(=O)(=O)c2ccc(OC)cc2)cc1,10,-29,1,-4,-14,/,/,/,/,/
CCc1ccccc1NC(=O)Nc1cccn(Cc2ccccc2F)c1=O,-398,-29,1,0,-12,/,/,/,/,/
N#C/C(=C\c1ccc(O)c(O)c1)C(=O)N1CCCC1,0,12,-41,0,-4,/,/,/,/,/
Cc1cc2nc(-c3ccc(SCC(=O)Nc4ccc(S(=O)(=O)NC5CC5)cc4)nc3)[nH]c2cc1C,-418,29,-8,63*,1,13,18,78*,39,20
O=C(NC1CCCCC1)C(c1ccccc1)n1c(=O)c(-c2ccco2)nc2ccccc21 (stereo not drawn),-420,/,-55,/,/,/,/,/,/,/
CC(C)(C)C(=O)Nc1ccc(N=Nc2ccccc2)cc1,29,-1,2,64*,41,40,61*,91*,59*,28
COc1cc(/C=C/c2ccc3cccc(O)c3n2)ccc1O,-282,80*,-25,51*,60*,71*,75*,92*,43,82*
C/C(=N\OCc1ccc(C#N)cc1)c1ccccc1,4,89*,0,80*,79*,82*,86*,97*,77*,68*
CCc1nn(C(C)C(=O)N(C)Cc2ccccc2)c(=O)c2cc3occc3n12 (stereo not drawn),-24,-18,-9,2,2,/,/,/,/,/
CCOc1ccc(C(=O)O/N=C(\N)c2ccccn2)cc1,7,98*,0,100*,97*,98*,99*,102*,98*,73*
c1ccc(CCNc2nc(-c3ccncc3)cs2)cc1,-144,-22,2,9,-5,/,/,/,/,/
Cc1ccc(C(=O)N/N=C/c2ccc(-c3ccccc3[N+](=O)[O-])o2)cn1,2,65*,-12,30,36,-24,-8,-8,-5,-8
CSc1ccccc1C(=O)Nc1ncc(C)s1,-21,5,1,5,-6,/,/,/,/,/
CC1=NN(C(N)=S)C(=O)C1N=Nc1ccc(Cl)cc1Cl (stereo not drawn),30,91*,0,36,94*,81*,86*,94*,72*,67*
O=C(C[C@H]1CC[C@H]2[C@@H](COC[C@@H](O)CN2S(=O)(=O)c2ccc(F)cc2)O1)N[C@@H]1CCN(Cc2ccccc2)C1,18,/,-1,/,/,/,/,/,/,/
CC(=O)/C=C(\C)Nc1ccc(-c2cnc(-c3ccccc3)o2)cc1,-492,76*,-65,72*,78*,29,28,48,22,45
COc1cccc(C(=O)Cn2c(NCCO)nc3ccccc32)c1,23,-17,2,-2,-2,/,/,/,/,/
COc1ccc(CCNC(=O)C2CCCN(S(=O)(=O)c3cnc[nH]3)C2)cc1OC (stereo not drawn),0,-17,3,8,0,/,/,/,/,/
SMILES,SENP8 block-1,SENP6 inh,SENP1 inh,SENP7 block,SENP8 block-2,SENP8 confirm,SENP6 conf,SENP7 confirm,Casp3 select,SENP luc ctr
N/C(=N\OC(=O)/C=C/c1ccccc1)c1ccccn1,-2,95*,4,96*,88*,89*,90*,100*,94*,93*
COc1ccccc1-n1c(SCC(=O)Nc2cc(C)on2)nc2c([nH]c3ccccc32)c1=O,-35,19,-1,4,13,/,/,/,/,/
COc1ccc(C(=O)Nc2nnc(-c3ccco3)s2)cc1,-293,88*,-3,95*,78*,-24,11,43,25,2
CCc1ccc(/C=C2/SC(=S)N(CCC(=O)Nc3ccc(C(=O)O)cc3)C2=O)cc1,22,22,4,75*,85*,12,11,2,3,-1
CCOc1ccc(C(=O)Nc2ccc(C(F)(F)F)n(C)c2=O)cc1,-70,-14,-4,5,-2,/,/,/,/,/
O=C(Nc1ccc(-c2nnc(-c3ccccc3)o2)cc1)C(F)(F)F,-196,76*,-1,91*,66*,-7,-3,-5,-4,-16
Nc1cccc2cnccc12,-22,91*,0,-13,89*,-26,19,6,-5,-6
Oc1c(Cl)cc(Cl)cc1C=Nc1cc(C(F)(F)F)ccc1N1CCc2ccccc2C1,-112,15,-23,99*,96*,94*,96*,102*,95*,62*
OCCN1CCN(c2nc(-c3ccccc3O)nc3ccccc23)CC1,20,-5,1,1,-2,/,/,/,/,/
Cc1c(NC(=O)c2cccs2)cccc1NC(=O)c1cccs1,-5,-3,3,14,-4,/,/,/,/,/
CC(C)c1cc(CN2C(C)COCC2C)cc(C(C)C)c1O (stereo not drawn),-2,/,0,/,/,/,/,/,/,/
COc1ccc(CNC(=O)c2cc(S(=O)(=O)N3CCCCC3)ccc2N2CCOCC2)cc1OC,-6,/,-1,/,/,/,/,/,/,/
CSc1nc2ccc(NC(=O)c3ccccn3)cc2s1,-44,78*,0,93*,90*,52*,86*,98*,93*,17
O=C(Nc1ccccc1F)c1ccc(CSc2ncccn2)cc1,6,87*,2,88*,83*,86*,86*,96*,90*,88*
CCCN(CC(=O)Nc1ccc(F)c(F)c1F)C(=O)C1=COCCO1,18,-1,-1,2,0,/,/,/,/,/
C[C@@H](NC(=O)c1[nH]cnc1C(=O)Nc1cccc(Cl)c1)c1ccccc1,15,4,1,-1,5,/,/,/,/,/
